Key:
[1] = Lipophilicity, logD of compound; assay type: physicochemical; conditions: octanol/water
[2] = Drug level in mouse plasma at 40 mg/kg, po administered as single dose measured after 8 hrs; assay type: ADME, organism-based
Method in brief: (§1)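 Plasma was taken from Colo205 tumour-bearing female nude mice sacrificed 1 or 8 h after a single 40 mg/kg oral dose. Drug concentrations were measured in µM.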

[3] = Drug level in mouse plasma at 40 mg/kg, po administered as single dose measured after 1 hr; assay type: ADME, organism-based; method in brief: as §1
[4] = Half life in mouse; assay type: ADME, organism-based; conditions: in vivo
[5] = Oral bioavailability in mouse; assay type: ADME, organism-based; conditions: in vivo
[6] = Oral bioavailability in dog; assay type: ADME, organism-based, Canis lupus familiaris; conditions: in vivo
[7] = Metabolic stability in mouse hepatocytes assessed as intrinsic clearance measured per million cells; assay type: ADME, cell-based, Hepatocyte; conditions: read-out: CLH
MDR1 = test: Apparent permeability in LLC-PK1 cells expressing MDR1; assay type: ADME, cell-based, Sus scrofa; conditions: pig
Method in brief: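 The cells were MDR1-LLC PK1, a line engineered to express the P-gp efflux pump. Permeability was taken as apical-to-basolateral Papp (10⁻⁶ cm/s), and the efflux ratio was also derived.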

[8] = Half life in dog; assay type: ADME, Canis lupus familiaris; conditions: in vivo
[9] = Clearance in dog; assay type: ADME, Canis lupus familiaris; conditions: in vivo
[10] = Oral bioavailability in rat; assay type: ADME, organism-based; conditions: in vivo
[11] = Clearance in guinea pig; assay type: ADME, Cavia porcellus; conditions: in vivo
[12] = Volume of distribution at steady state in dog; assay type: ADME, Canis lupus familiaris; conditions: in vivo, read-out: Vdss
[13] = Volume of distribution at steady state in rat; assay type: ADME; conditions: in vivo, read-out: Vdss
[14] = Volume of distribution at steady state in guinea pig; assay type: ADME, Cavia porcellus; conditions: in vivo, read-out: Vdss
[15] = Half life in rat; assay type: ADME; conditions: in vivo
[16] = Clearance in rat; assay type: ADME; conditions: in vivo
[17] = Half life in guinea pig; assay type: ADME, Cavia porcellus; conditions: in vivo
[18] = Metabolic stability in dog hepatocytes assessed as intrinsic clearance measured per million cells; assay type: ADME, cell-based, Canis lupus familiaris, Hepatocyte; conditions: read-out: CLH
[19] = Metabolic stability in rat hepatocytes assessed as intrinsic clearance measured per million cells; assay type: ADME, cell-based, Hepatocyte; conditions: read-out: CLH
[20] = Metabolic stability in human hepatocytes assessed as intrinsic clearance measured per million cells; assay type: ADME, cell-based, Hepatocyte; conditions: read-out: CLH
[21] = Clearance in mouse; assay type: ADME, organism-based; conditions: in vivo
[22] = Volume of distribution at steady state in mouse; assay type: ADME, organism-based; conditions: in vivo, read-out: Vdss
[23] = Metabolic stability in rat liver microsomes assessed as intrinsic clearance; assay type: ADME, Microsome; conditions: read-out: CLH
[24] = Metabolic stability in human liver microsomes assessed as intrinsic clearance; assay type: ADME, Microsome; conditions: read-out: CLH

Structure (SMILES)	logD [1]	concentration at 8 h [2]	concentration at 1 h [3]	microsomal CLint [23]	microsomal CLint [24]	also measured
Cc1cc(Cl)c(-c2cn(C)cn2)cc1NC(=O)c1ccc(OCc2ccccn2)cc1	3.1					
Cc1cc(Cl)c(-c2cn(C)c(C)n2)cc1NC(=O)c1ccc(OCc2ccccn2)cc1	3.3					
Cc1cc(C)c(-c2nc3ccccc3[nH]2)cc1NC(=O)c1ccc(OCc2ccccn2)cc1	> 3.5			21 µL/min/mg	30 µL/min/mg	
Cc1cc(C)c(-c2cn(C)cn2)cc1NC(=O)c1ccc(OCc2ccccn2)cc1	3	16 µM	94 µM			half-life [4]: 0.8 h; bioavailability [5]: 70%; bioavailability [6]: 32%; hepatocyte CLint [7]: < 1 µL/min/1e6 cells; Papp (MDR1): 16.5 ×10⁻⁶ cm/s; half-life [8]: 1.4 h; clearance [9]: 4.7 mL/min/kg; bioavailability [10]: 90%; clearance [11]: 1.6 mL/min/kg; Vd [12]: 0.5 L/kg; Vd [13]: 0.2 L/kg; Vd [14]: 0.5 L/kg; half-life [15]: 2.4 h; clearance [16]: 1.7 mL/min/kg; half-life [17]: 4.2 h; hepatocyte CLint [18]: 10 µL/min/1e6 cells; hepatocyte CLint [19]: 19 µL/min/1e6 cells; hepatocyte CLint [20]: 6 µL/min/1e6 cells; clearance [21]: 6.1 mL/min/kg; Vd [22]: 0.4 L/kg
Cc1cc(C)c(-c2cccc(N)n2)cc1NC(=O)c1ccc(OCc2ccccn2)cc1	> 3			155 µL/min/mg	88 µL/min/mg	
Cc1ccc(-c2ncc[nH]2)c(C)c1NC(=O)c1ccc(OCc2ccccn2)cc1	2.8	0.14 µM	3.3 µM			
Cc1csc(-c2cc(NC(=O)c3ccc(OCc4ccccn4)cc3)c(C)cc2C)n1	> 3			147 µL/min/mg	513 µL/min/mg	
Cc1cc(C)c(-c2cnc(C)n2C)cc1NC(=O)c1ccc(OCc2ccccn2)cc1	2.8	0.28 µM	2.9 µM			hepatocyte CLint [19]: 32 µL/min/1e6 cells; hepatocyte CLint [20]: 12 µL/min/1e6 cells
Cc1cc(Cl)c(-c2nccn2C)cc1NC(=O)c1ccc(OCc2ccccn2)cc1	3.2					
Cc1cc(C)c(-c2cccnc2)cc1NC(=O)c1ccc(OCc2ccccn2)cc1	> 3			78 µL/min/mg	62 µL/min/mg	
Cc1cc(C)c(-c2ccccn2)cc1NC(=O)c1ccc(OCc2ccccn2)cc1	> 3			296 µL/min/mg	209 µL/min/mg	
Cc1cc(C)c(-c2ccc(N)nn2)cc1NC(=O)c1ccc(OCc2ccccn2)cc1	2.6	2.7 µM	33 µM	8 µL/min/mg	< 4 µL/min/mg	
Cc1cc(C)c(-c2c(C)nn(C)c2C)cc1NC(=O)c1ccc(OCc2ccccn2)cc1	> 3			271 µL/min/mg	122 µL/min/mg	
Cc1cc(C)c(-c2c[nH]nc2C)cc1NC(=O)c1ccc(OCc2ccccn2)cc1	> 3	0.23 µM	5.5 µM	55 µL/min/mg	20 µL/min/mg	
CS(=O)(=O)c1ccc(C(=O)Nc2ccc(Cl)c(-c3ccccn3)c2)c(Cl)c1 [VISMODEGIB]	2.8	18.8 µM	10.3 µM			half-life [4]: 1 h; bioavailability [5]: 33%; bioavailability [10]: 49%; half-life [15]: 1.9 h; clearance [16]: 2 mL/min/kg; hepatocyte CLint [19]: 16 µL/min/1e6 cells; hepatocyte CLint [20]: < 1 µL/min/1e6 cells; clearance [21]: 5.6 mL/min/kg

Second part, led by results:

logD [1]	concentration at 8 h [2]	concentration at 1 h [3]	microsomal CLint [23]	microsomal CLint [24]	Structure (SMILES)	also measured
2.8					Cc1ccc(-c2c[nH]cn2)cc1NC(=O)c1ccc(OCc2ccccn2)cc1	
2.8					Cc1ccc(-c2nccn2C)cc1NC(=O)c1ccc(OCc2ccccn2)cc1	
3	7.5 µM				Cc1ccc(-c2ncc[nH]2)cc1NC(=O)c1ccc(OCc2ccccn2)cc1	
2.5	16 µM	63 µM			Cc1ccc(-c2cn(C)cn2)cc1NC(=O)c1ccc(OCc2ccccn2)cc1	
3					Cc1nc(-c2ccc(C)c(NC(=O)c3ccc(OCc4ccccn4)cc3)c2)c[nH]1	
2.9					Cc1ccc(-c2[nH]cnc2C)cc1NC(=O)c1ccc(OCc2ccccn2)cc1	
2.7					Cc1ccc(-c2cn(C)c(C)n2)cc1NC(=O)c1ccc(OCc2ccccn2)cc1	
3.1	1.9 µM	22.3 µM			Cc1cc(C)c(-c2ncc[nH]2)cc1NC(=O)c1ccc(OCc2ccccn2)cc1	half-life [4]: 0.7 h; bioavailability [5]: 75%; bioavailability [6]: 100%; hepatocyte CLint [7]: 6.6 µL/min/1e6 cells; Papp (MDR1): 7.5 ×10⁻⁶ cm/s; half-life [8]: 3.3 h; clearance [9]: 4 mL/min/kg; bioavailability [10]: 100%; clearance [11]: 18 mL/min/kg; Vd [12]: 0.9 L/kg; Vd [13]: 1.2 L/kg; Vd [14]: 1.8 L/kg; half-life [15]: 1.1 h; clearance [16]: 24 mL/min/kg; half-life [17]: 1.5 h; hepatocyte CLint [18]: 1.4 µL/min/1e6 cells; hepatocyte CLint [19]: 18 µL/min/1e6 cells; hepatocyte CLint [20]: 9 µL/min/1e6 cells; clearance [21]: 31 mL/min/kg; Vd [22]: 1.6 L/kg
3	20 µM	58 µM			Cc1cc(F)c(-c2ncc[nH]2)cc1NC(=O)c1ccc(OCc2ccccn2)cc1	hepatocyte CLint [19]: 14 µL/min/1e6 cells
2.8	0.08 µM	1.8 µM			Cc1ccc(-c2cnc(C)n2C)cc1NC(=O)c1ccc(OCc2ccccn2)cc1	
> 3					Cc1cc(Cl)c(-c2ncc[nH]2)cc1NC(=O)c1ccc(OCc2ccccn2)cc1	
3.2			32 µL/min/mg	9 µL/min/mg	Cc1cc(C)c(-c2ccc(N)cn2)cc1NC(=O)c1ccc(OCc2ccccn2)cc1	

From ChEMBL document CHEMBL4610013, “Heteroarylamide smoothened inhibitors: Discovery of N-[2,4-dimethyl-5-(1-methylimidazol-4-yl)phenyl]-4-(2-pyridylmethoxy)benzamide (AZD8542) and N-[5-(1H-imidazol-2-yl)-2,4-dimethyl-phenyl]-4-(2- pyridylmethoxy)benzamide (AZD7254)” (Bioorg Med Chem, 2020)
